# What was measured:
# P388 [1] = experiment: In vivo antileukemic activity against P388 leukemia at dose 12.5 mp/kg administered intraperitoneally; type: functional, Mus musculus
# HeLa = experiment: In vitro cytotoxicity against HeLa S3 cell lines; type: functional, cell-based; conditions: Homo sapiens
# P388 [2] = experiment: In vivo antileukemic activity against P388 leukemia at dose 8 mp/kg administered intraperitoneally; type: functional, Mus musculus
# Outline: (§1)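 BDF1 mice implanted ip with 10^6 P388 cells. Compound given ip as aqueous solution containing 3 equiv of L-lactic acid on days 1-5. Activity expressed as T/C (%); T/C ≥ 125% taken as statistically significant antileukemic activity.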
# P388 [3] = experiment: In vivo antileukemic activity against P388 leukemia at dose 50 mp/kg administered intraperitoneally; type: functional, Mus musculus; outline: as §1
# P388 [4] = experiment: In vivo antileukemic activity against P388 leukemia at dose 100 mp/kg administered intraperitoneally; type: functional, Mus musculus; outline: as §1
# P388 [5] = experiment: In vivo antileukemic activity against P388 leukemia at dose 25 mp/kg administered intraperitoneally; type: functional, Mus musculus; outline: as §1
# P388 [6] = experiment: In vivo antileukemic activity against P388 leukemia at dose 12.5 mp/kg administered intraperitoneally (30 days survivors, 3/6); type: functional, Mus musculus
# P388 [7] = experiment: In vivo antileukemic activity against P388 leukemia at dose 40 mp/kg administered intraperitoneally; type: functional, Mus musculus; outline: as §1
# P388 [8] = experiment: In vivo antileukemic activity against P388 leukemia at dose 25 mp/kg administered intraperitoneally (30 days survivors, 2/6)
# P388 [9] = experiment: In vivo antileukemic activity against P388 leukemia at dose 25 mp/kg administered intraperitoneally (30 days survivors, 3/6)
SMILES,IC50 (HeLa) [µg/mL],also measured
CCN(CC)CCNc1ccc2nnn3c4ccc(OC)cc4c(=O)c1c23,0.16,T/C (P388 [1]): 120%
CCN(CC)CCNc1ccc2nnn3c4ccc(O)cc4c(=O)c1c23,0.05,T/C (P388 [2]): 190%
O=c1c2ccccc2n2nnc3ccc(NCCNCCO)c1c32,0.29,T/C (P388 [3]): 133%
Cc1ccc2c(c1)c(=O)c1c(NCCCN(C)C)ccc3nnn2c31,0.15,
Cc1ccc2c(c1)c(=O)c1c(NCCN(C)C)ccc3nnn2c31,0.17,T/C (P388 [4]): 130%
CN(C)CCNc1ccc2nnn3c4ccc(Cl)cc4c(=O)c1c23,0.1,T/C (P388 [5]): 110%
CCN(CC)CCNc1ccc2nnn3c4ccc(Cl)cc4c(=O)c1c23,0.13,T/C (P388 [1]): 111%
O=c1c2cc([N+](=O)[O-])ccc2n2nnc3ccc(NCCNCCO)c1c32,0.12,T/C (P388 [5]): 133%
COc1ccc2c(c1)c(=O)c1c(NCCN(C)C)ccc3nnn2c31,0.1,T/C (P388 [5]): 110%
CN(C)CCCNc1ccc2nnn3c4ccc([N+](=O)[O-])cc4c(=O)c1c23,0.12,T/C (P388 [5]): 110%
CCN(CC)CCNc1ccc2nnn3c4ccccc4c(=O)c1c23,0.42,T/C (P388 [4]): 160%
CN(C)CCNc1ccc2nnn3c4ccccc4c(=O)c1c23,0.21,T/C (P388 [4]): 180%
CN(C)CCNc1ccc2nnn3c4ccc([N+](=O)[O-])cc4c(=O)c1c23,0.11,T/C (P388 [5]): 130%
O=c1c2cc(Cl)ccc2n2nnc3ccc(NCCNCCO)c1c32,0.16,T/C (P388 [5]): 133%
CN(C)CCCNc1ccc2nnn3c4ccccc4c(=O)c1c23,0.28,T/C (P388 [4]): 133%
Cc1ccc2c(c1)c(=O)c1c(NCCNCCO)ccc3nnn2c31,0.24,
O=C1c2ccccc2C(=O)c2c(NCCNCCO)ccc(NCCNCCO)c21 [AMETANTRONE],0.17,T/C (P388 [6]): 300%
COc1ccc2c(c1)c(=O)c1c(NCCNCCO)ccc3nnn2c31,0.09,T/C (P388 [1]): 120%
CN(C)CCCNc1ccc2nnn3c4ccc(Cl)cc4c(=O)c1c23,0.13,T/C (P388 [3]): 111%
CCN(CC)CCNc1ccc2nnn3c4ccc([N+](=O)[O-])cc4c(=O)c1c23,0.12,T/C (P388 [1]): 122%
O=c1c2cc(O)ccc2n2nnc3ccc(NCCNCCO)c1c32,0.12,T/C (P388 [1]): 210%
CCN(CC)CCNc1ccc2nnn3c4ccc(C)cc4c(=O)c1c23,0.21,T/C (P388 [7]): 133%
CN(C)CCNc1ccc2nnn3c4ccc(O)cc4c(=O)c1c23,0.1,T/C (P388 [8]): 260%
CN(C)CCCNc1ccc2nnn3c4ccc(O)cc4c(=O)c1c23,0.08,T/C (P388 [9]): 320%
COc1ccc2c(c1)c(=O)c1c(NCCCN(C)C)ccc3nnn2c31,0.17,
